Scp1 inh = Scp-1 phosphatase inhibitors, primary screen, biochemical, colorimetric, uHTS; Carboxy-terminal domain RNA polymerase II polypeptide A small phosphatase 1 (Homo …; Recombinant Scp1, phosphopeptide, malachite green phosphate absorbance; inhibition, % at 20 µM; 0.88% of 340,000 active; AID 493091, 2011;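 active = inhibition above about 50% at 20 µM, limit read from the data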;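 note: plate controls were DMSO wells with enzyme for no effect and wells lacking enzyme for full effect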
Target sequence (Q9GZU7 76-261 limits assumed): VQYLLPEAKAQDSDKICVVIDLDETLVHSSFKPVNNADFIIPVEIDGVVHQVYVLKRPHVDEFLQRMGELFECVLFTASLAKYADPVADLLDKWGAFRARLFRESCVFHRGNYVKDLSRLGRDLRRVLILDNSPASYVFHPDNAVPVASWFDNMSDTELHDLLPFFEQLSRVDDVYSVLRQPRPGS
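Assay system: SCP-1 catalytic fragment, aa 76-261 | Buffer or medium: Tris acetate buffer pH 5.5 with MgCl2 and Tween-20 | Compound: One concentration, 20 µM, with 1.0% DMSO | Also added: Phospho 17-mer peptide substrate | Signal: Absorbance at 630 nm | Incubation: 45 min enzyme reaction at room temperature | Measure: % inhibition of SCP-1 phosphate liberation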
DSG3 Ab inh = inhibitors of pemphigus antibody binding to DSG3, primary screen, biochemical, bead-based, flow cytometry, scFv-GFP | Desmoglein-3 (Homo sapiens), P32926 | DSG3-coupled beads, scFv-anti-DSG3-GFP binding; active compounds read low | binding (percent of control), % at 10 µM | 0.48% of 310,000 active;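 active = binding more than 3 SD below its plate's average and above zero; inconclusive = below that plate limit but binding exactly zero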;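 note: hits lower antibody fragment binding to DSG3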
LMPTP block = LMPTP phosphatase inhibitors, primary screen, biochemical, fluorescence intensity, uHTS; inhibition, % at 20 µM; 0.22% of 360,000 active; Low molecular weight phosphotyrosine protein phosphatase (Homo sapiens), P24666; recombinant LMPTP-A, OMFP fluorogenic substrate;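 active = compounds that cut the enzyme signal by at least half of the control window in the single-dose screen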;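 note: plate controls were DMSO wells with enzyme plus substrate for no effect and substrate without enzyme for full effect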
Target sequence (P24666 whole entry, looked up): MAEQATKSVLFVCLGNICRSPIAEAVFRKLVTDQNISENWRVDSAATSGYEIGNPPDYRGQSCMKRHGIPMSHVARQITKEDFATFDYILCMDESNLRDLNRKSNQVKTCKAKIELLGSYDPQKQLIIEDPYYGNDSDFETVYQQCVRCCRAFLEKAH
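Test system – LMPTP-A phosphatase enzyme · Quantity – 0.625 nM LMPTP-A final · Reagent – OMFP substrate, 400 µM final · Dosing – one test concentration per compound, 20 µM, with 3% DMSO overall · Timing – 50 min enzyme reaction at room temperature, protected from light · Detection – fluorescence intensity · Controls – substrate-only low control, DMSO enzyme-plus-substrate high control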
SUMO1-SIM PPI = modulators of SUMO1 protein-protein interactions, primary screen, biochemical, uHTS; SUMO1 binding to a labelled peptide, TR-FRET, 1 h; inhibition, % at 20 µM; AID 602429, 2012; 0.33% of 360,000 active; in the data active = inhibition above about 37%
Target sequence (P63165 whole entry, looked up): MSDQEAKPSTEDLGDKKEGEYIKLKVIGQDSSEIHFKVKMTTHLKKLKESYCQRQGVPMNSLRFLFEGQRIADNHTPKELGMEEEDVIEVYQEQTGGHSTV
STEP inh = STEP phosphatase inhibitors, primary screen, biochemical, fluorescence intensity, uHTS | AID 588621, 2011 | inhibition, % at 20 µM | recombinant STEP, OMFP fluorogenic substrate | 0.25% of 360,000 active;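 active = inhibition at 20 µM, scaled per plate between control wells, above about 37%, limit read from the data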;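 note: 0% = DMSO with enzyme and substrate and 100% = substrate only without enzyme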
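Also added – OMFP at 25 µM · Test system – STEP tyrosine phosphatase · Technique – FITC-channel fluorescence of OMFP product · Schedule – 20 min at room temperature, dark · Evaluation – control-normalized % inhibition with plate pattern correction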
Scp-1 conf = Scp-1 phosphatase inhibitors, retest, confirmation, biochemical, colorimetric, single concentration; shares compounds with Scp1 inh; recombinant SCP-1 catalytic domain, phosphate release, malachite green absorbance; inhibition, % at 20 µM; 61% of 2,500 active; AID 540281, 2011;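 note: plate controls were DMSO with enzyme for no effect and buffer wells lacking enzyme for full effect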
Scp-1 MG ctr = colorimetric readout interference by compounds, confirmation, artefact control for Scp-1 inhibitor project, biochemical, single concentration; 2,500 tested, under 10 active; apparent inhibition (interference), % at 20 µM; Colorimetric interference counterscreen, malachite green absorbance 630 nm; AID 540313, 2011; shares compounds with Scp1 inh;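 note: compounds added after enzyme reaction finished so only phosphate colour detection is probed; plate controls were DMSO wells with completed Scp-1 reaction for no effect and substrate wells lacking enzyme for full effect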
Scp1 DSF = Scp-1 binding by thermal shift, confirmation, orthogonal assay for Scp-1 inhibitor project, biophysical, differential scanning fluorimetry; shares compounds with Scp1 inh; Recombinant SCP1, Sypro Orange thermal shift Tm; thermal shift relative to vanadate control, % at 40 µM; 25% of 1,500 active; AID 540329, 2011;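 active = substances whose mean melting-temperature shift, as a percentage of the reference inhibitor's shift, reaches about 5.3%, limit read from the data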;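 note: 0% = Tm of DMSO wells and 100% = Tm with sodium orthovanadate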
* = called active by the depositor; ? = inconclusive; . = no result given. An excerpt weighted towards active compounds, which were near 1.7% of everything screened.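 Rule for the calls, unless noted: active = inhibition of at least 30% at 20 µM; inactive = the rest.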

SMILES | Scp1 inh | DSG3 Ab inh | LMPTP block | SUMO1-SIM PPI | STEP inh | Scp-1 conf | Scp-1 MG ctr | Scp1 DSF
Cc1ccc(Cl)cc1NC(=O)CSc1sc2c(O)cc(=O)[nH]c2c1C#N | 56* | 100 | 11 | 6 | 6 | 62* | -7 | 16*
O=C(CSc1nc2c(sc3ccccc32)c(=O)n1CCO)NCc1ccco1 | 74* | 95 | 1 | 5 | 3 | 64* | -7 | -19
COC(=O)c1c(NC(=O)COC(=O)[C@@H](NS(=O)(=O)c2cccc(Cl)c2)C(C)C)sc2c1CCC2 | -12 | 121 | 2 | -2 | 0 | . | . | .
COc1ccc(C2Nc3ccccc3NC3=C2C(=O)CC(C)(C)C3)cc1O (stereo not given) | 56* | 92 | -1 | -11 | 1 | -6 | -20 | .
COc1ccc2nc(NC(=O)CSc3nnnn3C3CCCCC3)sc2c1 | -8 | 103 | 4 | 1 | -4 | . | . | .
CN(Cc1c(C(=O)N/N=C/c2ccccc2)nnn1-c1nonc1N)c1ccccc1 | -3 | 120 | 0 | -2 | 0 | . | . | .
COC(=O)c1ccc(NC(=O)Cn2c(-c3nonc3N)nc3ccccc32)cc1 | -9 | 99 | 25 | 1 | -2 | . | . | .
Cc1ccc(-c2csc(NC(=O)c3cccc([N+](=O)[O-])c3)n2)cc1 | -7 | 96 | 0 | -5 | -7 | . | . | .
NC(=S)N/N=C/c1ccc(-c2cc(Cl)ccc2Cl)o1 | 4 | 90 | -7 | 2 | 2 | . | . | .
Cn1c(SCC(=O)c2ccc(O)c(O)c2)nnc1-c1cccs1 | 67* | 135 | 21 | 15 | 15 | 50* | -9 | 3
Cn1c2ccccc2c2cc(/C=N/NC(=O)c3cc(O)cc(O)c3)ccc21 | 49 | 118 | 9 | 38 | 12 | . | . | .
COc1ccc(CSCC(=O)N/N=C/c2ccc(OCC(=O)N3CCCCC3)cc2)cc1 | 6 | 118 | -1 | -5 | 0 | . | . | .
CCOC(=O)c1ccc(N2C(=O)c3n[nH]c(C)c3C2c2ccc(OC)c(OC)c2)cc1 (stereo not given) | 57* | 98 | -1 | 3 | 1 | -9 | -4 | .
Cn1cc(/C=N/NC(=O)c2cc3cc(Br)ccc3o2)c2ccccc21 | 62* | 101 | -1 | -7 | 4 | -18 | -15 | .
Cc1cc(Cl)c(S(=O)(=O)NC(C(=O)O)C(C)C)cc1OCC(=O)NC1CCCCC1 (stereo not given) | 54* | 102 | -2 | 3 | 1 | 43* | -15 | 0
CCN(CC)S(=O)(=O)c1ccc(/C=C/C(=O)OCC(=O)NCc2ccco2)cc1 | 71* | 113 | 10 | -17 | 7 | 79* | 2 | 4
O=C(NC1CCCCCC1)c1[nH]c(C(F)(F)F)nc1-c1ccccc1 | . | . | 0 | 4 | -3 | . | . | .
CCOc1ccc(NC(=O)Nc2ccon2)cc1 | 16 | 107 | -1 | 1 | 0 | . | . | .
CCC(=O)Nc1ccc(NC(=S)NC(=O)/C=C/c2ccccc2)cc1 | 67* | 100 | -1 | 2 | 12 | -4 | -16 | .
NNc1nccc(Nc2ccccc2C(=O)O)n1 | 66* | 103 | 20 | 27 | 0 | 65* | -7 | 0
CSc1nc2nccc(-c3ccc(Cl)cc3)n2n1 | 84* | 88 | 25 | 1 | 5 | 71* | -14 | -22
COc1ccccc1Oc1nc2c(c(=O)n(Cc3ccccc3F)c(=O)n2C)n1C | 68* | 101 | 0 | 3 | -2 | 1 | 0 | .
COc1ccc(S(=O)(=O)N2CCC(C(=O)Oc3ccc(C)cc3)CC2)cc1OC | -7 | 101 | 1 | 0 | 0 | . | . | .
O=C(Oc1ccc(/C=N/NC(=O)c2ccccc2O)cc1)c1ccccc1 | 82* | 101 | 3 | 0 | -1 | 70* | -5 | -8
O=C(c1cc(S(=O)(=O)N2CCOCC2)ccc1F)N(Cc1nnc(-c2ccccc2Cl)o1)C1CC1 | 55* | 101 | -1 | 0 | 2 | -14 | -16 | .
SMILES | Scp1 inh | DSG3 Ab inh | LMPTP block | SUMO1-SIM PPI | STEP inh | Scp-1 conf | Scp-1 MG ctr | Scp1 DSF
COc1cccc(CNC(=O)CNC(=O)N2CC(=O)Nc3ccccc32)c1 | -8 | 126 | 0 | -2 | -3 | . | . | .
Cc1cc(Cl)c(S(=O)(=O)NC(C(=O)O)c2ccccc2)cc1OCC(N)=O (stereo not given) | 69* | 91 | -3 | 1 | 2 | 44* | -17 | 18*
CCCCCCN1C[C@H](O)[C@@H](n2cc(C3CC3)nn2)C[C@@H]1c1ccc(C)cc1 | . | . | -2 | -3 | 0 | . | . | .
COc1ccc(S(=O)(=O)NNC(=O)Cc2csc(C)n2)cc1[N+](=O)[O-] | 60* | 95 | 29 | -6 | 6 | 64* | -6 | -11
C#Cc1ccc([C@H]2C=C(C(=O)O)O[C@@H](OCc3ccc(CO)cc3)C2)cc1 | 50* | 93 | 0 | -6 | 5 | 48* | -16 | -2
O=C(c1ncn[nH]1)N1CCN(c2nc(-c3ccccc3)cs2)CC1 | 56* | 101 | 4 | 15 | 0 | 39* | -1 | 2
O=C(CCCOc1ccc(Cl)cc1Cl)N/N=C/c1cccc([N+](=O)[O-])c1 | 92* | 110 | 19 | -8 | 3 | 55* | -10 | 3
Cc1cc(Nc2ccccc2)n(-c2ccc(Br)cc2)n1 | 54* | 101 | 3 | 1 | -5 | -16 | -12 | .
COc1ccc(C(=O)N/N=C/c2sc3ccccc3c2O)cc1 | -13 | 101 | 1 | -13 | -6 | . | . | .
Cc1ccc(-c2[nH]c3cc(C(N)=O)ccc3c(=O)c2O)cc1 | -2 | 105 | 1 | -21 | 5 | . | . | .
O=c1[nH]n2c(=O)c3c([nH]c2c1N=Nc1cccc(Cl)c1)CCC3 | 78* | 110 | 46 | 8 | 14 | 59* | -16 | 27*
CC(=O)Nc1ccc(S(=O)(=O)N/N=C/c2ccc(C)o2)cc1 | 67* | . | 14 | -1 | 33 | 20 | -10 | .
CCOC(=O)c1cc2c(ccc3ccccc32)oc1=O | -3 | 101 | 0 | -9 | -3 | . | . | .
COc1ccc2[nH]cc(C(O)CN3CCC(C(N)=O)CC3)c2c1 (stereo not given) | 71* | 93 | 1 | -2 | 0 | 2 | -1 | .
